From ChEMBL document CHEMBL1133116, “Synthesis and evaluation of 17-aliphatic heterocycle-substituted steroidal inhibitors of 17alpha-hydroxylase/C17-20-lyase (P450 17)” (J Med Chem, 2000)
The source made the active and inactive calls. The rule behind the calls is not given here.

Columns and labels:
[1] = biological target: T1, Steroid 17-alpha-hydroxylase/17,20 lyase (Rattus norvegicus, UniProt P11715); assay: Tested for inhibitory activity against Cytochrome P450 17 from rat testicular microsomes
T1 sequence (P11715 whole entry): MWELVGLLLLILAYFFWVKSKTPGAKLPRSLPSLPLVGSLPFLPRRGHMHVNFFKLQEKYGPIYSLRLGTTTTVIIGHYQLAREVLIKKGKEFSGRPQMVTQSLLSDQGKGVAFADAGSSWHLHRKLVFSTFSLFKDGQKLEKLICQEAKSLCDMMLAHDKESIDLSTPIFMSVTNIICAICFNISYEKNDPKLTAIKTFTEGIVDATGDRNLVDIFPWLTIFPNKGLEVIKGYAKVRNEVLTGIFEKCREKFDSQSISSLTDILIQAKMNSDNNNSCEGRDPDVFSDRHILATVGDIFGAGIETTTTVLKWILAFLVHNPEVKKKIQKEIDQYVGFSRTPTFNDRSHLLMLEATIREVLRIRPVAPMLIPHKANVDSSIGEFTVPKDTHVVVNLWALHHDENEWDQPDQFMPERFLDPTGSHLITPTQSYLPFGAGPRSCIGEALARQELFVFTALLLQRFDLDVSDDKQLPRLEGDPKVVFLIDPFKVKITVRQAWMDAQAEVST
Method in brief: (§1)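 Rat testicular microsomes incubated with progesterone substrate at 25 µM. Products were quantified by reverse-phase HPLC with UV detection. IC50 is the inhibitor concentration giving 50% inhibition, as the mean of at least two experiments, with deviations within 5%.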

[2] = biological target: T2, Steroid 17-alpha-hydroxylase/17,20 lyase (Homo sapiens, UniProt P05093); assay: Tested for inhibitory activity against Cytochrome P450 17 from human testicular microsomes
T2 sequence (P05093 whole entry): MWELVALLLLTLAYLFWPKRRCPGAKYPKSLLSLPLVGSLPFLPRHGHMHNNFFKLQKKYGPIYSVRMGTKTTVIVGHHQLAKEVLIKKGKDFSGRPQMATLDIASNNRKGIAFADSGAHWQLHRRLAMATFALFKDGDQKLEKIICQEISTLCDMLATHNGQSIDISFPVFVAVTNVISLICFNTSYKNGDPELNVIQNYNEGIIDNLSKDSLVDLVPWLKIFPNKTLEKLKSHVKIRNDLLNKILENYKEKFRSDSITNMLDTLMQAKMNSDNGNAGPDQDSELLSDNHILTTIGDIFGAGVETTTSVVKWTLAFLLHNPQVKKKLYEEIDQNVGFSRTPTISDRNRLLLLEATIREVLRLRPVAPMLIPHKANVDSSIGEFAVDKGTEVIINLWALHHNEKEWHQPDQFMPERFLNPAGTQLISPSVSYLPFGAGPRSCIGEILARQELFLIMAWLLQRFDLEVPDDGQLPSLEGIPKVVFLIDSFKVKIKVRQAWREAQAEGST

[3] = biological target: T1, Steroid 17-alpha-hydroxylase/17,20 lyase; assay: Binding affinity for Cytochrome P450 17 from rat testicular microsomes
Method in brief: (§2)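 Ki was determined by the method of Lee and Wilson in the testicular microsome P450 17 assay. Inhibitor was used between its IC40 and IC70 values, with progesterone at 1.25–20 µM and 15 min incubation. All other parameters matched the regular assay. Kinetics were analysed by Lineweaver-Burk plot.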

[4] = biological target: T2, Steroid 17-alpha-hydroxylase/17,20 lyase; assay: Binding affinity for Cytochrome P450 17 from human testicular microsomes; method in brief: as §2
[5] = biological target: T1, Steroid 17-alpha-hydroxylase/17,20 lyase; assay: Inhibition of Cytochrome P450 17 from rat testicular microsomes; method in brief: as §1
Rattus norvegicus [6] = species: Rattus norvegicus; assay: Percent reduction in plasma testosterone after 2 hr; assay type: functional
Method in brief: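 Adult male Sprague-Dawley rats, 7–8 per group, received a single intraperitoneal dose of 0.019 mmol/kg in olive oil/benzyl alcohol (95:5). Blood was taken by cardiac puncture under diethyl ether anesthesia at 2 h. Plasma testosterone was measured by RIA with [125I]testosterone, in ng/mL.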

Thromboxane-A synthase = biological target: T3, Thromboxane-A synthase (Homo sapiens, UniProt P24557); assay: Inhibition of thromboxane synthase P450 TXA2
T3 sequence (P24557 whole entry): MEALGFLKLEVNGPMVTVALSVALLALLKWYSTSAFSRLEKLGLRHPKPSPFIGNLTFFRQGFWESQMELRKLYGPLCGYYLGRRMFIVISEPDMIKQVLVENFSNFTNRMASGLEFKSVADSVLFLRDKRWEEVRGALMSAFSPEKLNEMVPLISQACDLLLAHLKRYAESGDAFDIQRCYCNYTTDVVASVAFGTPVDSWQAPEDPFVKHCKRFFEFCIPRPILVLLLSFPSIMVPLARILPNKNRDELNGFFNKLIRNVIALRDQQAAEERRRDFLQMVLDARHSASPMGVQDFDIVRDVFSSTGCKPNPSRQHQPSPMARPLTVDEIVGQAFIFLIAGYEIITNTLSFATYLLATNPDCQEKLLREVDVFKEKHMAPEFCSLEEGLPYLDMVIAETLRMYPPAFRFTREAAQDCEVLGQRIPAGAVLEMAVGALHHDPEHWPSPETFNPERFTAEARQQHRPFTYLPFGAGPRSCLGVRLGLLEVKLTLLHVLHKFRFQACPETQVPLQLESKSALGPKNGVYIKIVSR

[7] = biological target: T4, Cholesterol side-chain cleavage enzyme, mitochondrial (Bos taurus, UniProt P00189); assay: Inhibition of P450 scc
T4 sequence (P00189 whole entry): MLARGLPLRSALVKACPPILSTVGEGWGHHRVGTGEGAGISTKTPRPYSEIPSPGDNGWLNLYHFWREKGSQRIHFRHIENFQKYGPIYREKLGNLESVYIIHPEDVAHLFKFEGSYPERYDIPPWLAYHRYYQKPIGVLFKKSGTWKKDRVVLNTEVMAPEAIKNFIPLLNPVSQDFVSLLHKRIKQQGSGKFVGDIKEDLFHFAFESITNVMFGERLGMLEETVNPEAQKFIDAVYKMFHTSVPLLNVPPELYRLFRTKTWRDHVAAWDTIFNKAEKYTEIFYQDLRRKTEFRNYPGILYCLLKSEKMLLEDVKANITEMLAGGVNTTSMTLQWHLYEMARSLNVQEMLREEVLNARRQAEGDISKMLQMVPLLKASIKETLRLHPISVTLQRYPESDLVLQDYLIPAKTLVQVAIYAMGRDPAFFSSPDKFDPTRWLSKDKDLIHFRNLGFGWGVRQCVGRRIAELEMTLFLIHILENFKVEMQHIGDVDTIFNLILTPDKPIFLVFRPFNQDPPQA

Rattus norvegicus [8] = species: Rattus norvegicus; assay: Percent reduction in plasma testosterone after 6 hr; ne means No effect; assay type: functional, organism-based
Method in brief: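 Adult male Sprague-Dawley rats, 7–8 per group, received a single intraperitoneal dose of 0.019 mmol/kg in olive oil/benzyl alcohol (95:5). Blood was drawn by cardiac puncture under diethyl ether anesthesia at 6 h. Plasma testosterone was quantified by RIA using [125I]testosterone, in ng/mL.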

[9] = biological target: T5, 3-oxo-5-alpha-steroid 4-dehydrogenase 2 (Homo sapiens, UniProt P31213); assay: Inhibition of Steroid 5-alpha-reductase type 2 isozyme
T5 sequence (P31213 whole entry): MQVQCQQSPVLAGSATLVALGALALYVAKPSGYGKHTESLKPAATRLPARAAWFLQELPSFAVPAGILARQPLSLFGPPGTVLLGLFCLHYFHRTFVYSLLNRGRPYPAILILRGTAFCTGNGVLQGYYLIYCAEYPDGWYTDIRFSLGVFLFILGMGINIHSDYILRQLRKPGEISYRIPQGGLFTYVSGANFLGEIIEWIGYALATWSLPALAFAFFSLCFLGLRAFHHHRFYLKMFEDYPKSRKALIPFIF
Method in brief: (§3)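 The enzyme source for the type II isozyme was prostate homogenate from patients with benign prostatic hyperplasia (BPH).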

Aromatase = biological target: T6, Aromatase (Homo sapiens, UniProt P11511); assay: Inhibition of Cytochrome P450 19A1
T6 sequence (P11511 whole entry): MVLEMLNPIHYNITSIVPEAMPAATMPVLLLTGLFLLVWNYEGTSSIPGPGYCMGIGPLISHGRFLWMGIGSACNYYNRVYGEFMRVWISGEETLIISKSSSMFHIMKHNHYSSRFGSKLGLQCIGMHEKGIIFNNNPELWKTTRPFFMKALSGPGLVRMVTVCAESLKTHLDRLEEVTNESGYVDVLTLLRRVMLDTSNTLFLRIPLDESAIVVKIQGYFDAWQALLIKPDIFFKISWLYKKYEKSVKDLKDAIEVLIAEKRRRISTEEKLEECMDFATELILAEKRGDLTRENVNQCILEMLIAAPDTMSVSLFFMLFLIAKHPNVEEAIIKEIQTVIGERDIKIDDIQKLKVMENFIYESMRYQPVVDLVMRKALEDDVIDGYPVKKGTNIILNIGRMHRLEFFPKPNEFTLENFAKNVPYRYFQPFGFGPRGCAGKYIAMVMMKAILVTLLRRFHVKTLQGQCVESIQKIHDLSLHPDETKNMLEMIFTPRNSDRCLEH

[10] = biological target: T7, 3-oxo-5-alpha-steroid 4-dehydrogenase 1 (Homo sapiens, UniProt P18405); assay: Inhibition of steroid 5-alpha-reductase type I isozyme
T7 sequence (P18405 whole entry): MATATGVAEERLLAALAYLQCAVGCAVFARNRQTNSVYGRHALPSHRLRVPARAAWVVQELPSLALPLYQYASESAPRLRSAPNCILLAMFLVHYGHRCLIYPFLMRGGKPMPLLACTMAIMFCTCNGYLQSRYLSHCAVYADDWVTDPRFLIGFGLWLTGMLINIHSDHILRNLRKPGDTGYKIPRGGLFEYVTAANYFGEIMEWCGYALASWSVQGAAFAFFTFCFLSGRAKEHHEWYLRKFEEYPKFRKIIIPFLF
Method in brief: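 The enzyme source for the type I isozyme was the DU 145 cell line.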

[11] = biological target: T5, 3-oxo-5-alpha-steroid 4-dehydrogenase 2; assay: Inhibition of steroid 5-alpha-reductase type II isozyme; method in brief: as §3

Structure (SMILES): C[C@]12CC[C@H]3[C@@H](CC=C4C[C@@H](O)CC[C@@]43C)[C@@H]1CC[C@@H]2[C@H]1CO1
- IC50 [1]: 70 µM
- IC50 [2]: 1.25 µM

Structure (SMILES): C[C@]12CC[C@H]3[C@@H](CC=C4CC(O)CC[C@@]43C)C1=CC[C@@H]2[C@@H]1CN1 (single isomer, unassigned)
- IC50 [1]: 9.67 µM
- IC50 [2]: 0.97 µM

Structure (SMILES): C[C@]12CC[C@H]3[C@@H](CC=C4C[C@@H](O)CC[C@@]43C)C1=CC[C@@H]2[C@H]1CN1
- IC50 [1]: 0.43 µM
- Ki [3]: 0.007 µM
- IC50 [2]: 0.29 µM
- Ki [4]: 0.003 µM

Structure (SMILES): CC12CCC(O)CC1=CCC1C2CCC2(C)C(c3c[nH]cn3)=CCC12 (configuration not stated)
- IC50 [5]: 0.04 µM

Structure (SMILES): C[C@]12CC[C@H]3C(CC=C4CC(=O)CC[C@@]43C)[C@@H]1CC[C@@H]2[C@@H]1CN1 (single isomer, unassigned)
- IC50 [1]: 34000 µM
- IC50 [2]: > 2.5 µM

Structure (SMILES): C[C@]12CC[C@H]3[C@@H](CC=C4CC(=O)CC[C@@]43C)[C@@H]1CC[C@@H]2C1CO1 (some centres not stated)
- IC50 [1]: > 25 µM

Structure (SMILES): C[C@]12CC[C@H](O)CC1=CC[C@@H]1[C@@H]2CC[C@@]2(C)[C@H]1CC[C@]2(O)[C@@H]1CN1
- IC50 [1]: 32 µM
- IC50 [2]: > 2.5 µM

Structure (SMILES): C[C@]12CC[C@H]3[C@@H](CC=C4CC(O)CC[C@@]43C)[C@@H]1CC[C@@H]2[C@@H]1CN1 (single isomer, unassigned)
- IC50 [1]: 34 µM
- IC50 [2]: 1.52 µM

Structure (SMILES): C[C@]12CC[C@H]3[C@@H](CC=C4C[C@@H](O)CC[C@@]43C)[C@@H]1CC[C@@H]2[C@H]1CN1
- IC50 [5]: 0.21 µM
- Reduction (Rattus norvegicus [6]): 81%
- Ki [3]: 0.003 µM
- IC50 (Thromboxane-A synthase): 4 µM
- IC50 [7]: > 25 µM
- Reduction (Rattus norvegicus [8]): inactive
- IC50 [2]: 0.54 µM
- Ki [4]: 0.008 µM
- IC50 [9]: 10 µM
- IC50 (Aromatase): > 50 µM

Structure (SMILES): CC12CCC(=O)CC1=CCC1C2CCC2(C)C(CC3CN3)CCC12 (configuration not stated)
- IC50 [1]: 1.32 µM
- IC50 [10]: 1.6 µM
- IC50 [11]: 9 µM
- IC50 [2]: 1.8 µM

Structure (SMILES): CC1(C2CCC3C4CC=C5CC(O)CCC5(C)C4CCC32C)NN1 (configuration not stated)
- IC50 [1]: 16 µM
- IC50 [2]: > 25 µM
